In ChEMBL document CHEMBL1151758, “Synthesis of polyfluoro ketones for selective inhibition of human phospholipase A2 enzymes” (J Med Chem, 2008):

What was measured:
[1] = molecular target: T1, Phospholipase A2 group V (Homo sapiens) (UniProt P39877); test: Inhibition of human group 5 sPLA2 at 0.091 mol fraction by mixed micelle-based assay
T1 sequence (whole entry): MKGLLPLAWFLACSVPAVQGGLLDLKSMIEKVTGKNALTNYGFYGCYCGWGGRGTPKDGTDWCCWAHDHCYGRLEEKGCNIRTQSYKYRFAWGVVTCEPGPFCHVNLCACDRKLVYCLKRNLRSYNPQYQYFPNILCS
Method in brief: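 Modified Dole assay. Inhibitor present at 0.091 mole fraction of the total substrate interface; percent inhibition recorded.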

[2] = molecular target: T2, 85/88 kDa calcium-independent phospholipase A2 (Homo sapiens) (UniProt O60733); test: Inhibition of human group 6A iPLA2 by mixed micelle-based assay
T2 sequence (whole entry): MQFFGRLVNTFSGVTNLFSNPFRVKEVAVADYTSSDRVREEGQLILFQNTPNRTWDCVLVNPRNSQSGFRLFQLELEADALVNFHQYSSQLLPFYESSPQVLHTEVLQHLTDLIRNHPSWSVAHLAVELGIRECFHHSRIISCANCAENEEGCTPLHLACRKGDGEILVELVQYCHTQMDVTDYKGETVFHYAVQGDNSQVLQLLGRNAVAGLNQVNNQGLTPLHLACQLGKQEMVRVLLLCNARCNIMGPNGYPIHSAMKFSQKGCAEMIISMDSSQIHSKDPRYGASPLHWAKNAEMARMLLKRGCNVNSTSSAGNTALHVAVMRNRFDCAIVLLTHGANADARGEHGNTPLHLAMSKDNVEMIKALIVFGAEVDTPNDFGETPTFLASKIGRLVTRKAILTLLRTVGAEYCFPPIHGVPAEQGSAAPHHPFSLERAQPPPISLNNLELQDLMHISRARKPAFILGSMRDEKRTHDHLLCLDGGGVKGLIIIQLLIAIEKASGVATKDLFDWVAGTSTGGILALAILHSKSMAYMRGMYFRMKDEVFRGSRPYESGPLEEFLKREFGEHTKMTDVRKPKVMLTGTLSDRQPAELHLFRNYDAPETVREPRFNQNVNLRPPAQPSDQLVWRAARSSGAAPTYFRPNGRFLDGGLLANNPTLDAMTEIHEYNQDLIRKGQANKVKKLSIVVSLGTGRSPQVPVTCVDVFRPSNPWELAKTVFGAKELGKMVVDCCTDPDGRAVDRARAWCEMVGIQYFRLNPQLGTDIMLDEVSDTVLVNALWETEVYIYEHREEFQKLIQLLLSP
Method in brief: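 Modified Dole assay. Buffer: 200 mM HEPES pH 7.0, 1 mM ATP, 2 mM DTT, 0.1 mg/ml BSA. XI(50) is the inhibitor mole fraction in the total interface causing 50% inhibition. It was estimated for compounds exceeding 90% inhibition at 0.091 mole fraction.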

[3] = molecular target: T2, 85/88 kDa calcium-independent phospholipase A2 (Homo sapiens); test: Inhibition of human group 6A iPLA2 at 0.091 mol fraction by mixed micelle-based assay
Method in brief: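 Modified Dole assay. Buffer: 200 mM HEPES pH 7.0, 1 mM ATP, 2 mM DTT, 0.1 mg/ml BSA. Percent inhibition read with inhibitor at 0.091 mole fraction of the total substrate interface.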

[4] = molecular target: T3, Cytosolic phospholipase A2 (Homo sapiens) (UniProt P47712); test: Inhibition of human group 4A cPLA2 at 0.091 mol fraction by mixed micelle-based assay
T3 sequence (whole entry): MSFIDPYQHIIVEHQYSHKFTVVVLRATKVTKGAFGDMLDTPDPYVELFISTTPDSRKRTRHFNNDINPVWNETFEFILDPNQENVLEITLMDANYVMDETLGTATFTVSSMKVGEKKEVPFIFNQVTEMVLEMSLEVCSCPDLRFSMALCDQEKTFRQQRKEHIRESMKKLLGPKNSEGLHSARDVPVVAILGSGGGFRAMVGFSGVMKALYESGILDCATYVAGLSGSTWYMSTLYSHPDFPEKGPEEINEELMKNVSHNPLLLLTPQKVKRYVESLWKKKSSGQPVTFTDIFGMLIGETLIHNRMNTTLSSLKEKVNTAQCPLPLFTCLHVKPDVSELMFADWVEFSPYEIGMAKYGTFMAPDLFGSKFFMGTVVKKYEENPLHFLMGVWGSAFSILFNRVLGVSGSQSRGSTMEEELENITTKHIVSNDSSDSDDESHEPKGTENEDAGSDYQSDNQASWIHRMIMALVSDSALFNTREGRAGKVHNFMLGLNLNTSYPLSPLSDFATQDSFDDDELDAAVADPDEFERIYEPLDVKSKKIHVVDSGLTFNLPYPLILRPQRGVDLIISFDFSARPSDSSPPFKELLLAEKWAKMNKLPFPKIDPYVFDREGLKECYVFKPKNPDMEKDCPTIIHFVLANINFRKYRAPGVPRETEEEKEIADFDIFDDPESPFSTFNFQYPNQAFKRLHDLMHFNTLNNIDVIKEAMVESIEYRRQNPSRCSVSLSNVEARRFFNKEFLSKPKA
Method in brief: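 Modified Dole assay, radiolabel release. Buffer: 100 mM HEPES pH 7.5, 90 μM CaCl2, 2 mM DTT, 0.1 mg/ml BSA. Percent inhibition measured with inhibitor at 0.091 mole fraction of the total substrate interface.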

[5] = molecular target: T3, Cytosolic phospholipase A2 (Homo sapiens); test: Inhibition of human group 4A cPLA2 by mixed micelle-based assay
Method in brief: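 Buffer: 100 mM HEPES pH 7.5, 90 μM CaCl2, 2 mM DTT, 0.1 mg/ml BSA. XI(50) is the inhibitor mole fraction in the total substrate interface that gives 50% inhibition. It was estimated for compounds giving >90% inhibition at 0.091 mole fraction.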

[6] = molecular target: T1, Phospholipase A2 group V (Homo sapiens); test: Inhibition of human group 5 sPLA2 by mixed micelle-based assay
Method in brief: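 Modified Dole assay. XI(50) is the inhibitor mole fraction of the total interface that halves activity. It was estimated only where inhibition at 0.091 mole fraction exceeded 90%.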

Compound: O=C(CCCCCc1ccccc1)C(F)(F)F
- inhibition [1]: 48%
- XI50 [2]: 0.0025
- inhibition [3]: 96%
- inhibition [4]: 62%

Compound: O=C(CCCCc1ccccc1)C(F)(F)C(F)(F)F
- inhibition [1]: 28%
- XI50 [2]: 0.0073
- inhibition [3]: 98%
- inhibition [4]: < 25%

Compound: CCCCCCCCCCCCCCCC(=O)C(F)(F)C(F)(F)F
- inhibition [1]: 43%
- inhibition [3]: 50%
- inhibition [4]: < 25%

Compound: CCCCCCCCCCOc1ccc(CCCCC(=O)C(F)(F)F)cc1
- inhibition [1]: 84%
- XI50 [2]: 0.0166
- inhibition [3]: 94%
- inhibition [4]: 95%
- XI50 [5]: 0.0116

Compound: CCCCCCOc1ccc(CCC(=O)C(F)(F)F)cc1
- inhibition [1]: 82%
- XI50 [2]: 0.0328
- inhibition [3]: 85%
- inhibition [4]: 91%
- XI50 [5]: 0.0199

Compound: O=C(CCCCCCc1ccccc1)C(F)(F)F
- inhibition [1]: 53%
- XI50 [2]: 0.0018
- inhibition [3]: 99%
- inhibition [4]: 68%

Compound: O=C(CCCCCCc1ccccc1)C(F)(F)C(F)(F)F
- inhibition [1]: 75%
- XI50 [2]: 0.0065
- inhibition [3]: 98%
- inhibition [4]: 65%

Compound: O=C(CCCCCc1ccccc1)C(F)(F)C(F)(F)F
- inhibition [1]: 46%
- XI50 [2]: 0.0065
- inhibition [3]: 98%
- inhibition [4]: 56%

Compound: CCCCCCCCCCOc1ccc(CCC(=O)C(F)(F)F)cc1
- inhibition [1]: 80%
- XI50 [2]: 0.0208
- inhibition [3]: 94%
- inhibition [4]: 96%
- XI50 [5]: 0.0156

Compound: CCCCCCCCCCCCCCC(F)C(=O)C(F)(F)F (stereo not drawn)
- inhibition [1]: 86%
- XI50 [2]: 0.0011
- inhibition [3]: 93%
- XI50 [6]: 0.0236
- inhibition [4]: 94%
- XI50 [5]: 0.0167

Compound: O=C(CCc1ccc(OCc2ccccc2)cc1)C(F)(F)F
- inhibition [1]: 49%
- inhibition [3]: 71%
- inhibition [4]: 88%

Compound: OC(O)(C(F)(F)F)C(F)(F)CCCc1ccccc1
- inhibition [1]: 59%
- inhibition [3]: 49%
- inhibition [4]: 27%

Compound: CCCCCCOc1ccc(CCCCC(=O)C(F)(F)F)cc1
- inhibition [1]: 86%
- XI50 [2]: 0.0169
- inhibition [3]: 91%
- inhibition [4]: 92%
- XI50 [5]: 0.0098

Compound: CCCCCCCCCCCCCCCC(=O)C(F)(F)F
- inhibition [1]: 79%
- XI50 [2]: 0.0195
- inhibition [3]: 92%
- inhibition [4]: 96%
- XI50 [5]: 0.0223

Compound: CCCCCCOc1ccc(CCC(=O)C(F)(F)C(F)(F)F)cc1
- inhibition [1]: 86%
- XI50 [2]: 0.0075
- inhibition [3]: 95%
- inhibition [4]: 73%

Compound: O=C(CCCCc1ccccc1)C(F)(F)F
- inhibition [1]: < 25%
- XI50 [2]: 0.0096
- inhibition [3]: 96%
- inhibition [4]: 38%
